Measured values of several laboratories.
Each line is one published result; the experiments were not run side by side.

CC(=C/C=C/C(C)=C/C(=O)O)/C=C1\CCCc2ccccc21 gave a Cmax of 46.9 ng/mL (human, plasma; oral, 5 mg, single dose, fasted, healthy volunteers).
With CC[C@H](C)[C@H](NC(=O)[C@H](CC(C)C)NC(=O)[C@H](Cc1c[nH]c2ccccc12)NC(=O)[C@H](CCC(N)=O)NC(=O)[C@@H](NC(=O)[C@H](Cc1ccccc1)NC(=O)[C@H](C)NC(=O)[C@H](CCCCNC(=O)COCCOCCNC(=O)COCCOCCNC(=O)CC[C@H](NC(=O)CCCCCCCCCCCCCCCCCCC(=O)O)C(=O)O)NC(=O)[C@H](CCC(N)=O)NC(=O)[C@H](C)NC(=O)[C@@H](NC(=O)[C@H](CCCCN)NC(=O)[C@H](CC(=O)O)NC(=O)[C@H](CC(C)C)NC(=O)C(C)(C)NC(=O)[C@@H](NC(=O)[C@H](CO)NC(=O)[C@H](Cc1ccc(O)cc1)NC(=O)[C@H](CC(=O)O)NC(=O)[C@H](CO)NC(=O)[C@@H](NC(=O)[C@H](Cc1ccccc1)NC(=O)[C@@H](NC(=O)CNC(=O)[C@H](CCC(=O)O)NC(=O)C(C)(C)NC(=O)[C@@H](N)Cc1ccc(O)cc1)[C@@H](C)O)[C@@H](C)O)[C@@H](C)CC)[C@@H](C)CC)C(C)C)C(=O)N[C@@H](C)C(=O)NCC(=O)NCC(=O)N1CCC[C@H]1C(=O)N[C@@H](CO)C(=O)N[C@@H](CO)C(=O)NCC(=O)N[C@@H](C)C(=O)N1CCC[C@H]1C(=O)N1CCC[C@H]1C(=O)N1CCC[C@H]1C(=O)N[C@@H](CO)C(N)=O the Cmax was 379 ng/mL (human, plasma; subcutaneous, 5 mg, patients).
With c1cc([C@H]2CC[C@]3(CC2)OO[C@]2(O3)C3CC4CC(C3)CC2C4)ccc1OCCN1CCOCC1 the Cmax was 339 ng/mL (human, plasma; oral, 200 mg, patients).
C[C@]12CC[C@H](n3ccnc3)CC1=CC[C@@H]1[C@@H]2CC[C@]2(C)C(n3cnc4ccccc43)=CC[C@@H]12.Cl.Cl has a Tmax of 1040 min (male CD-1 mouse, plasma; oral, 10 mg/kg).
With COc1ccc2[nH]cc(CCNc3nccc(Nc4cccc5c4ccn5C)n3)c2c1 the Tmax was 4.8 min (mouse, plasma; intravenous, 9.5 mg/kg).
C[C@]12CC[C@H](O)CC1=CC[C@@H]1[C@@H]2CC[C@]2(C)C(n3cnc4ccccc43)=CC[C@@H]12.Cl has a Tmax of 25.2 min (mouse, plasma; oral, 10 mg/kg).
N#Cc1cc(NC(=O)[C@H]2c3ccccc3C(=O)N(CC(F)(F)F)[C@@H]2c2cccnc2)ccc1F has an NOAEL of 30 mg/kg (general toxicity; beagle dog; oral, multiple doses).
The efflux ratio of COc1cc2c(c(OC)c1OC)-c1ccc(OC)c(=O)cc1[C@@H](NC(C)=O)CC2 is reported as 24.5 (Caco-2).
The Cmax of N=C(N)NCCC[C@@H](NC(=O)[C@@H](N)Cc1ccccc1)C(=O)N[C@@H](Cc1ccccc1)C(=O)N[C@@H](CCCCN)C(N)=O is reported as 212 ng/mL (human, plasma; subcutaneous, 5 mg, multiple doses, once daily, patients).
With N=c1c2c(-c3ccccc3)c(-c3ccccc3)n(Cc3ccccc3)c2ncn1[C@H]1CC[C@H](O)CC1 the efflux ratio was 10 (Caco-2; 3 µM, 2 h, pH 7.4).
For C=C(C)[C@@H]1CC[C@]2(NCCN3CCS(=O)(=O)CC3)CC[C@]3(C)[C@H](CC[C@@H]4[C@@]5(C)CC=C(C6=CC[C@@](COc7ncccc7C#N)(C(=O)O)CC6)C(C)(C)[C@@H]5CC[C@]43C)[C@@H]12, the Cmax was 390 ng/mL (human, plasma; oral, 100 mg, fed).
With Cc1ccccc1C(=O)NN=Cc1ccc(O)c(Br)c1 the Tmax was 30 min (mouse, plasma; intraperitoneal, 1.6 mg/kg).
For C[C@H]1O[C@@H](O[C@H]2[C@@H](O)C[C@H](O[C@H]3[C@@H](O)C[C@H](O[C@H]4CC[C@@]5(C)[C@H](CC[C@@H]6[C@@H]5C[C@@H](O)[C@]5(C)[C@@H](C7=CC(=O)OC7)CC[C@]65O)C4)O[C@@H]3C)O[C@@H]2C)C[C@H](O)[C@@H]1O, the efflux ratio was 5.33 (Caco-2; 10 µM, 1 h, pH 7.4).
